The sample as a whole holds a higher share of hits than the screen did.
T cruzi HTS: intracellular Trypanosoma cruzi inhibition; intracellular Trypanosoma cruzi in host cells, plate reader; 22,000 compounds, 4.9% hits; AID 651903; activity score (inhibition), % at 5.01 µM; in the data active means activity score above about 55%;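 further: parasites and compound incubated about four days before reading; 0% = median of neutral control wells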
YB-1 expr inh: YB-1 expression inhibition; U2OS, qRT-PCR YB-1 vs CDIP delta delta Cp, 16 h; active compounds read high; zero = DMSO, each unit about twofold; delta delta Cp (YB-1 minus CDIP) (no concentration beside the values); 30,000 compounds, 0.37% hits;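 active means delta delta Cp rounded down to an integer at or above 3, about 3 SD of DMSO wells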;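 further: higher means less YB-1 transcript or more CDIP transcript relative to DMSO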
INS-1E ATP HTS: preserves ATP levels in cytokine-treated INS-1E cells; INS-1E cytokine-induced death, ATP luminescence, 48 h; normalised: neutral wells 0, positive control 100; protection from cytokine-induced ATP loss, % at 10 µM; 20,000 compounds, 0.1% hits; AID 488910;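 active means mean replicate protection from cytokine-induced ATP loss at least 50% and at least 75% of replicates each reaching 50%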
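Material: INS-1E rat cells; Quantity: 8000 cells/well; Buffer or medium: phenol-red-free RPMI with 5% fetal bovine serum; Probe or stimulus: cytokine cocktail of IFN-γ, TNF-α and IL-1β; Compound dosing: single test concentration per compound, delivered by pin transfer; Incubation: 48 h co-treatment, 10 min post-lysis read; Signal: CellTiter-Glo luminescence.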
* marks the source's active call; other numbers are inactive results.

What do the screens show for `COc1cc(Br)cc(/C=N/NC(=O)c2cccc(C(=O)NO)c2)c1O`?
T cruzi HTS: -25.3; YB-1 expr inh: -0.461; INS-1E ATP HTS: 7.9

What do the screens show for `C[C@H]1CN([C@@H](C)CO)C(=O)Cc2cc(NC(=O)Nc3ccc(C(F)(F)F)cc3)ccc2O[C@H]1CN(C)Cc1ccc(C(=O)Nc2ccccc2N)cc1`?
T cruzi HTS: 86.9*; YB-1 expr inh: -0.732; INS-1E ATP HTS: -39.5

What do the screens show for `Cc1csc2sc(C=NCc3cccs3)c(C)c12`?
YB-1 expr inh: -0.307

How did C[C@@H]1CCCCO[C@H](CN(C)C(=O)Nc2cccc3ccccc23)[C@@H](C)CN([C@H](C)CO)C(=O)c2cc(NS(=O)(=O)c3ccccc3)ccc2O1 do in these assays?
T cruzi HTS: 12.4; YB-1 expr inh: -0.234; INS-1E ATP HTS: 7.9

Results for COc1ccc(S(=O)(=O)N(C)C[C@H]2Oc3ccc(NS(=O)(=O)c4ccc(F)cc4)cc3CC(=O)N([C@@H](C)CO)C[C@H]2C)cc1 ?
T cruzi HTS: 14.0; YB-1 expr inh: 0.204; INS-1E ATP HTS: 1.1

What do the screens show for `C[C@@H]1CN([C@H](C)CO)C(=O)c2cccc(NC(=O)c3nc4ccccc4s3)c2O[C@H]1CN(C)S(=O)(=O)c1ccccc1`?
T cruzi HTS: 28.1; YB-1 expr inh: -0.331; INS-1E ATP HTS: -10.9

Results for C[C@@H]1CN([C@H](C)CO)C(=O)Cc2cc(NS(=O)(=O)c3ccccc3)ccc2O[C@H]1CN(C)Cc1ccc(C(F)(F)F)cc1 ?
T cruzi HTS: 11.4; YB-1 expr inh: -0.132; INS-1E ATP HTS: -6.3

How did O=S(=O)(NCC1CCN(Cc2cccc(OCCO)c2)CC1)c1ccc(Cl)c(Cl)c1 do in these assays?
YB-1 expr inh: 0.405

What do the screens show for `O=C(O)CCCCCC(=O)N/N=C/c1ccc(Br)s1`?
T cruzi HTS: -15.7; YB-1 expr inh: -0.209; INS-1E ATP HTS: 10.8

Results for C[C@H]1CN([C@@H](C)CO)C(=O)Cc2cc(NC(=O)Cc3ccccc3)ccc2O[C@@H]1CN(C)Cc1ccccc1 ?
T cruzi HTS: 50.7; YB-1 expr inh: 0.787; INS-1E ATP HTS: 0.4

What do the screens show for `C[C@@H]1CCCCO[C@@H](CN(C)C(=O)Nc2ccc(C(F)(F)F)cc2)[C@@H](C)CN([C@H](C)CO)C(=O)c2cc(NC(=O)NC3CCCCC3)ccc2O1`?
T cruzi HTS: 75.9*; YB-1 expr inh: -0.066; INS-1E ATP HTS: -15.8

What do the screens show for `C[C@H]1CN([C@@H](C)CO)C(=O)Cc2cc(NC(=O)Nc3ccccc3)ccc2O[C@H]1CN(C)Cc1ccc(Cl)c(Cl)c1`?
T cruzi HTS: -15.1; YB-1 expr inh: -0.0504; INS-1E ATP HTS: -55.9

How did C[C@H](CO)N1C[C@H](C)[C@H](CN(C)S(=O)(=O)c2ccc(F)cc2)Oc2ncc(-c3cccc(F)c3)cc2C1=O do in these assays?
T cruzi HTS: 27.6; YB-1 expr inh: -0.17

What do the screens show for `C[C@@H]1CN([C@@H](C)CO)C(=O)Cc2cc(NC(=O)Nc3ccc(F)cc3)ccc2O[C@@H]1CN(C)Cc1ccc(Cl)c(Cl)c1`?
T cruzi HTS: 66.6*; YB-1 expr inh: 0.313; INS-1E ATP HTS: 1.0

How did C[C@H](CO)N1C[C@H](C)[C@H](CN(C)S(=O)(=O)c2ccccc2)Oc2ccc(NC(=O)Nc3ccc(C(F)(F)F)cc3)cc2CC1=O do in these assays?
T cruzi HTS: 76.6*; YB-1 expr inh: 0.268; INS-1E ATP HTS: -68.2

What do the screens show for `C[C@@H]1CN([C@@H](C)CO)C(=O)c2cc(NC(=O)NC3CCCCC3)ccc2O[C@@H]1CN(C)C(=O)Nc1ccc(C(F)(F)F)cc1`?
T cruzi HTS: -15.0; YB-1 expr inh: 0.228; INS-1E ATP HTS: -5.9

Results for COc1cc(Br)cc(/C=N/NC(=O)CCCCCC(=O)Nc2ccccc2O)c1O ?
T cruzi HTS: 33.6; YB-1 expr inh: -0.229; INS-1E ATP HTS: -6.8

What do the screens show for `C[C@H](CO)N1C[C@H](C)[C@H](CN(C)Cc2ccc(Cl)c(Cl)c2)Oc2ccc(NC(=O)Nc3ccc4c(c3)OCO4)cc2CC1=O`?
T cruzi HTS: 80.0*; YB-1 expr inh: 0.279; INS-1E ATP HTS: -27.6

How did COc1ccc(S(=O)(=O)N(C)C[C@@H]2Oc3ccc(NS(=O)(=O)c4ccccc4)cc3CC(=O)N([C@H](C)CO)C[C@H]2C)cc1 do in these assays?
T cruzi HTS: -14.6; YB-1 expr inh: 0.123; INS-1E ATP HTS: 10.5

How did COc1ccc(NC(=O)Nc2ccc3c(c2)CC(=O)N([C@@H](C)CO)C[C@@H](C)[C@@H](CN(C)Cc2ccc(C(=O)Nc4ccccc4N)cc2)O3)cc1 do in these assays?
T cruzi HTS: 60.1*; YB-1 expr inh: 0.15; INS-1E ATP HTS: -17.9

What do the screens show for `C[C@@H]1CN([C@H](C)CO)C(=O)c2cccc(NC(=O)c3nc4ccccc4s3)c2O[C@@H]1CN(C)S(=O)(=O)c1ccc(Cl)cc1`?
T cruzi HTS: 42.9; YB-1 expr inh: -1.07; INS-1E ATP HTS: -18.8

How did C[C@H](CO)N1C[C@H](C)[C@H](CN(C)C(=O)Nc2ccc(C(F)(F)F)cc2)Oc2ccc(NC(=O)Nc3cccc4ccccc34)cc2CC1=O do in these assays?
T cruzi HTS: 9.1; YB-1 expr inh: 0.0885; INS-1E ATP HTS: -19.5

What do the screens show for `C[C@H](CO)N1C[C@H](C)[C@H](CN(C)S(=O)(=O)c2cccs2)Oc2ccc(NC(=O)Nc3ccc(C(F)(F)F)cc3)cc2CC1=O`?
T cruzi HTS: 40.9; INS-1E ATP HTS: -21.5

What do the screens show for `C[C@H](CO)N1C[C@H](C)[C@H](CN(C)S(=O)(=O)c2ccc(Cl)cc2)Oc2c(NC(=O)c3nc4ccccc4s3)cccc2C1=O`?
T cruzi HTS: 71.1*; YB-1 expr inh: 0.283; INS-1E ATP HTS: -58.2

Results for C[C@H](CO)N1C[C@H](C)[C@H](CN(C)S(=O)(=O)c2ccc(F)cc2)Oc2c(NC(=O)c3nc4ccccc4s3)cccc2C1=O ?
T cruzi HTS: 61.1*; YB-1 expr inh: 1.28; INS-1E ATP HTS: -36.7

Results for O=C(NO)c1cccc(C(=O)N/N=C/c2cccc(O)c2)c1 ?
T cruzi HTS: -18.3; YB-1 expr inh: -0.457; INS-1E ATP HTS: 7.4

How did C[C@@H]1CCCCO[C@H](CN(C)Cc2ccc(C(F)(F)F)cc2)[C@@H](C)CN([C@H](C)CO)C(=O)c2cc(NC(=O)Nc3cccc4ccccc34)ccc2O1 do in these assays?
T cruzi HTS: 74.0*; YB-1 expr inh: 0.0751; INS-1E ATP HTS: -4.0

Results for CC(C)NC(=O)Nc1ccc2c(c1)CC(=O)N([C@@H](C)CO)C[C@@H](C)[C@@H](CN(C)Cc1ccc(C(F)(F)F)cc1)O2 ?
T cruzi HTS: 9.4; YB-1 expr inh: -0.0799; INS-1E ATP HTS: 0.5

Results for COc1ccc(Sc2ccccc2COC(C)=O)c(C(=O)O)c1 ?
YB-1 expr inh: -0.395

How did C[C@@H]1CN([C@H](C)CO)C(=O)Cc2cc(NC(=O)Nc3cccc4ccccc34)ccc2O[C@H]1CN(C)Cc1ccc(C(=O)O)cc1 do in these assays?
T cruzi HTS: -21.3; YB-1 expr inh: 0.16; INS-1E ATP HTS: 4.8

What do the screens show for `COc1cc(/C=N/NC(=O)CCCCCCC(=O)Nc2ccccc2O)c(Br)cc1O`?
T cruzi HTS: 2.9; YB-1 expr inh: -0.195; INS-1E ATP HTS: 11.1

Results for O=C(NC(C(=O)O)C12CC3CC(CC(C3)C1)C2)c1ccc(F)cc1 (stereo not drawn) ?
YB-1 expr inh: -0.105

Results for COc1ccc(NC(=O)Nc2ccc3c(c2)CC(=O)N([C@H](C)CO)C[C@@H](C)[C@H](CN(C)Cc2ccc(Oc4ccccc4)cc2)O3)cc1 ?
T cruzi HTS: 10.2; YB-1 expr inh: -0.00314; INS-1E ATP HTS: -24.6

Results for O=C(Nc1ccc(Br)cc1)C12CC3CC(CC(C3)C1)C2 ?
YB-1 expr inh: -0.137

Results for COc1ccc(Br)c(/C=N/NC(=O)c2ccccc2O)c1 ?
T cruzi HTS: -9.4; YB-1 expr inh: 0.505; INS-1E ATP HTS: -15.1

Results for Cc1ccc(S(=O)(=O)Nc2ccc3c(c2)C(=O)N([C@H](C)CO)C[C@H](C)[C@H](CN(C)Cc2ccc(C(F)(F)F)cc2)O3)cc1 ?
T cruzi HTS: 69.2*; YB-1 expr inh: 0.116; INS-1E ATP HTS: -17.6
